Values after ≈ are worked out from the molar mass of the structure shown. *1 amine or outer side, *2 acyl side, *3 side chain or, on linkers, in order; H or OH if unused. Where a SMILES comes first, the peptide text is derived from it. Bridges are numbered along the chain shown (N, C = ends). [ ]: non-standard residue; d: D form. The star is where a group is joined. hTyr(3S-OH,4S-OH,3'-OSO3H) = N[C@H](C(=O)O)[C@H](O)[C@@H](O)c1ccc(O)c(OS(=O)(=O)O)c1; Orn(4R-OH,5R-OH) = O=C([C@H](C[C@@H](O)[C@@H](O)N[*:3])N[*:1])[*:2]; Pro(3S-OH,4S-Me) = C[C@H]1CN[C@H](C(=O)O)[C@H]1O; X1 = CCCCCOc1ccc(-c2cc(-c3ccc(C(=O)*)cc3)no2)cc1; Gln(3R-OH) = NC(=O)C[C@@H](O)[C@H](N)C(=O)O; Hyp = O=C(O)[C@@H]1C[C@@H](O)CN1
How the values were obtained:
[1] = Ratio of fAUC in ICR/Swiss neutropenic mouse at static dose of 9.25 mg/kg, ip after 24 hrs to MIC for Candida glabrata isolate 37661; format: functional; conditions: route intraperitoneal
[2] = tested on: Nakaseomyces glabratus; assay: Antifungal activity against Candida glabrata isolate 33616 infected in ICR/Swiss neutropenic mouse assessed as dose required for 1-log kill after 24 hrs; format: functional
Method in brief: (§1)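 Neutropenic mice (cyclophosphamide sc 150 mg/kg day −4, 100 mg/kg day −1 and +2) infected iv by tail vein 2 h before therapy. Micafungin given ip every 24 h for 4 days at six fourfold-spaced dose levels, 0.078–80 mg/kg/24 h, 3 mice per group. Kidney CFU read at 96 h. Hill-model fit; dose giving 1 log10 below start-of-therapy burden.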

[3] = Ratio of AUC in ICR/Swiss neutropenic mouse at 1-Log kill dose of 2.36 mg/kg, ip after 24 hrs to MIC for Candida albicans isolate 580; format: functional; conditions: route intraperitoneal
[4] = tested on: Candida albicans; assay: Antifungal activity against Candida albicans isolate 580 by CLSI method; format: functional
Method in brief: (§2)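 Broth microdilution MIC per CLSI M27-A2. Two endpoints were read against the drug-free control well: partial inhibition (M1, CLSI recommended) and complete inhibition (M2). Tests were run in duplicate on four separate occasions, and the value is the mean.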

[5] = Ratio of AUC in ICR/Swiss neutropenic mouse at 1-Log kill dose of 1.69 mg/kg, ip after 24 hrs to MIC for Candida glabrata isolate 32930; format: functional; conditions: route intraperitoneal
[6] = Ratio of fAUC in ICR/Swiss neutropenic mouse at static dose of 2.4 mg/kg, ip after 24 hrs to MIC for Candida glabrata isolate 35315; format: functional; conditions: route intraperitoneal
[7] = Ratio of fAUC in ICR/Swiss neutropenic mouse at 1-Log kill dose of 1.69 mg/kg, ip after 24 hrs to MIC for Candida glabrata isolate 32930; format: functional; conditions: route intraperitoneal
[8] = tested on: Candida albicans; assay: Antifungal activity against Candida albicans isolate 98-17 by CLSI method; format: functional; method in brief: as §2
[9] = Ratio of fAUC in ICR/Swiss neutropenic mouse at static dose of 0.41 mg/kg, ip after 24 hrs to MIC for Candida glabrata isolate 33609; format: functional; conditions: route intraperitoneal
[10] = tested on: Nakaseomyces glabratus; assay: Antifungal activity against Candida glabrata isolate 5376 infected in ICR/Swiss neutropenic mouse assessed as dose required for 1-log kill after 24 hrs; format: functional; method in brief: as §1
[11] = Ratio of AUC in ICR/Swiss neutropenic mouse at static dose of 0.41 mg/kg, ip after 24 hrs to MIC for Candida glabrata isolate 33609; format: functional; conditions: route intraperitoneal
[12] = Ratio of fAUC in ICR/Swiss neutropenic mouse at 1-Log kill dose of 2.36 mg/kg, ip after 24 hrs to MIC for Candida albicans isolate 580; format: functional; conditions: route intraperitoneal
[13] = Ratio of fAUC in ICR/Swiss neutropenic mouse at static dose of 0.90 mg/kg, ip after 24 hrs to MIC for Candida glabrata isolate 5376; format: functional; conditions: dose 0.9 mg/kg; route intraperitoneal
[14] = Cmax in Candida infected ICR/Swiss neutropenic mouse at 5 mg/kg, ip; format: ADME, organism-based; set-up: dose 5 mg/kg, route intraperitoneal; conditions: in vivo
Method in brief: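 Single intraperitoneal micafungin doses (80, 20, 5 mg/kg in 0.2 ml, 0.15 M NaCl) given to infected neutropenic mice. Serum was taken from 3 mice per time point at 1, 2, 4, 6, 8, 12, 24 and 48 h. Drug was measured by microbiologic assay with C. albicans K1 (LLOQ 0.12 μg/ml). Noncompartmental analysis; half-life by nonlinear least squares; AUC by trapezoidal rule.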

[15] = tested on: Candida albicans; assay: Fungistatic activity against Candida albicans isolate 580 infected in ICR/Swiss neutropenic mouse after 24 hrs; format: functional
Method in brief: (§3)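 Neutropenic female ICR/Swiss mice received cyclophosphamide sc at 150 mg/kg on day −4, 100 mg/kg on day −1 and 100 mg/kg on day +2. Mice were infected iv via the tail vein, and ip micafungin in 0.15 M NaCl started 2 h later. Six dose levels from 0.078 to 80 mg/kg/24 h were given q24h for 4 days, 3 mice per dose. Kidney CFU were counted at 96 h. The static dose was derived from a sigmoid Emax (Hill) fit.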

[16] = Ratio of AUC in ICR/Swiss neutropenic mouse at static dose of 3.88 mg/kg, ip after 24 hrs to MIC for Candida glabrata isolate 33616; format: functional; conditions: route intraperitoneal
[17] = Ratio of fAUC in ICR/Swiss neutropenic mouse at 1-Log kill dose of 6.70 mg/kg, ip after 24 hrs to MIC for Candida glabrata isolate 570; format: functional; conditions: dose 6.7 mg/kg; route intraperitoneal
[18] = Ratio of fAUC in ICR/Swiss neutropenic mouse at static dose of 2.84 mg/kg, ip after 24 hrs to MIC for Candida albicans isolate K1; format: functional; conditions: route intraperitoneal
[19] = Ratio of AUC in ICR/Swiss neutropenic mouse at static dose of 2.84 mg/kg, ip after 24 hrs to MIC for Candida albicans isolate 98-210; format: functional; conditions: route intraperitoneal
[20] = Ratio of fAUC in ICR/Swiss neutropenic mouse at static dose of 1.80 mg/kg, ip after 24 hrs to MIC for Candida glabrata isolate 5592; format: functional; conditions: dose 1.8 mg/kg; route intraperitoneal
[21] = tested on: Nakaseomyces glabratus; assay: Antifungal activity against Candida glabrata isolate 34341 infected in ICR/Swiss neutropenic mouse assessed as dose required for 1-log kill after 24 hrs; format: functional; method in brief: as §1
[22] = Ratio of AUC in ICR/Swiss neutropenic mouse at 1-Log kill dose of 4.26 mg/kg, ip after 24 hrs to MIC for Candida glabrata isolate 34341; format: functional; conditions: route intraperitoneal
[23] = tested on: Candida albicans; assay: Antifungal activity against Candida albicans isolate 98-210 infected in ICR/Swiss neutropenic mouse assessed as dose required for 1-log kill after 24 hrs; format: functional; method in brief: as §1
[24] = Ratio of AUC in ICR/Swiss neutropenic mouse at 1-Log kill dose of 2.0 mg/kg, ip after 24 hrs to MIC for Candida glabrata isolate 5376; format: functional; conditions: route intraperitoneal
[25] = tested on: Nakaseomyces glabratus; assay: Antifungal activity against Candida glabrata isolate 35315 by CLSI method; format: functional
Method in brief: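 Broth microdilution per CLSI M27-A2. The MIC was read at partial inhibition (M1) and at complete inhibition (M2) against the drug-free control. Done in duplicate on four separate occasions and reported as the mean.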

[26] = Ratio of fAUC in ICR/Swiss neutropenic mouse at 1-Log kill dose of 4.60 mg/kg, ip after 24 hrs to MIC for Candida albicans isolate 98-17; format: functional; conditions: dose 4.6 mg/kg; route intraperitoneal
[27] = tested on: Nakaseomyces glabratus; assay: Fungistatic activity against Candida glabrata isolate 513 infected in ICR/Swiss neutropenic mouse after 24 hrs; format: functional; method in brief: as §3
[28] = Ratio of fAUC in ICR/Swiss neutropenic mouse at 1-Log kill dose of 20.6 mg/kg, ip after 24 hrs to MIC for Candida glabrata isolate 37661; format: functional; conditions: route intraperitoneal
[29] = tested on: Nakaseomyces glabratus; assay: Fungistatic activity against Candida glabrata isolate 5592 infected in ICR/Swiss neutropenic mouse after 24 hrs; format: functional; method in brief: as §3
[30] = Ratio of fAUC in ICR/Swiss neutropenic mouse at 1-Log kill dose of 10.4 mg/kg, ip after 24 hrs to MIC for Candida albicans isolate 98-210; format: functional; conditions: route intraperitoneal
[31] = tested on: Candida albicans; assay: Antifungal activity against Candida albicans isolate 98-210 by CLSI method; format: functional; method in brief: as §2

Compound: CCCCCOc1ccc(-c2cc(-c3ccc(C(=O)N[C@H]4C[C@@H](O)[C@@H](O)NC(=O)[C@@H]5[C@@H](O)[C@@H](C)CN5C(=O)[C@H]([C@H](O)CC(N)=O)NC(=O)[C@H]([C@H](O)[C@@H](O)c5ccc(O)c(OS(=O)(=O)O)c5)NC(=O)[C@@H]5C[C@@H](O)CN5C(=O)[C@H]([C@@H](C)O)NC4=O)cc3)no2)cc1 [MICAFUNGIN] (X1-[Orn(4R-OH,5R-OH)]T[Hyp][hTyr(3S-OH,4S-OH,3'-OSO3H)][Gln(3R-OH)][Pro(3S-OH,4S-Me)]; lactam 1-C)
- fAUC/MIC [1]: 2.5
- Activity [2]: 7.89 mg/kg
- RatioAUC/MIC [3]: 1686
- MIC [4]: 0.016 µg/mL (≈ 0.0126 µM)
- MIC50 [4]: 0.008 µg/mL (≈ 0.0063 µM)
- RatioAUC/MIC [5]: 3107
- fAUC/MIC [6]: 2.8
- fAUC/MIC [7]: 7.8
- MIC [8]: 0.06 µg/mL (≈ 0.0472 µM)
- MIC50 [8]: 0.03 µg/mL (≈ 0.0236 µM)
- fAUC/MIC [9]: 1.9
- Activity [10]: 2 mg/kg
- RatioAUC/MIC [11]: 753
- fAUC/MIC [12]: 4.21
- fAUC/MIC [13]: 8.9
- Cmax [14]: 7000 ng/mL
- Activity [15]: 1.98 mg/kg
- RatioAUC/MIC [16]: 428
- fAUC/MIC [17]: 30.2
- fAUC/MIC [18]: 13
- RatioAUC/MIC [19]: 5200
- fAUC/MIC [20]: 8.4
- Activity [21]: 4.26 mg/kg
- RatioAUC/MIC [22]: 1960
- Activity [23]: 10.4 mg/kg
- RatioAUC/MIC [24]: 7886
- MIC [25]: 0.12 µg/mL (≈ 0.0945 µM)
- MIC50 [25]: 0.06 µg/mL (≈ 0.0472 µM)
- fAUC/MIC [26]: 10.6
- Activity [27]: 1.34 mg/kg
- fAUC/MIC [28]: 5.2
- Activity [29]: 1.8 mg/kg
- fAUC/MIC [30]: 46
- MIC [31]: 0.03 µg/mL (≈ 0.0236 µM)
- MIC50 [31]: 0.016 µg/mL (≈ 0.0126 µM)
